The test system of series [1] is Staphylococcus aureus. The series can be described thus: Antibacterial activity against […] Staphylococcus aureus ATCC 29213 after 16 hrs by spectrophotometric analysis. It is filed as functional. As to conditions: ATCC 29213, 16 h.
Series [2] concerns Staphylococcus aureus. In words: Antibacterial activity against methicillin-susceptible Staphylococcus aureus clinical isolates after 24 hrs by CLSI […] broth microdilution method. It is filed as functional. As to conditions: for MBC: read-out: MBC99.9. Summed up: (§1)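 CLSI broth microdilution on clinical isolates. Log-phase bacteria in saline at 1–2 × 10⁵ CFU/mL were mixed with compounds diluted in LB, final 0.097–100 μg/mL, for 24 h at 37 °C. MIC is the lowest concentration with total growth inhibition. For MBC, clear wells were plated on sheep-blood agar for 18 h; >99.9% kill versus untreated control. Triplicate.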
In general terms: Broth dilution looks for growth in wells or tubes with falling amounts of substance.

In series [3] the test system is Enterococcus faecalis. The series can be described thus: Antibacterial activity against vancomycin-resistant Enterococcus faecalis clinical isolates after 24 hrs by CLSI […] broth microdilution method. Type of series: functional. The note with it: for MBC: read-out: MBC99.9. Summed up: as §1
Series [4] relates to Staphylococcus aureus. In words: Antibacterial activity against methicillin-resistant Staphylococcus aureus clinical isolates after 24 hrs by CLSI […] broth microdilution method. Type of series: functional. As to conditions: for MBC: read-out: MBC99.9. Summed up: as §1
Series [5] deals with Staphylococcus aureus. The series can be described thus: Antibacterial activity against Staphylococcus aureus. It is filed as functional.
Series [6] relates to Enterococcus faecalis. The series can be described thus: Antibacterial activity against vancomycin-susceptible Enterococcus faecalis clinical isolates after 24 hrs by CLSI […] broth microdilution method. It is filed as functional. The note with it: for MBC: read-out: MBC99.9. Summed up: as §1
Series [7] deals with Mycobacterium tuberculosis. In words: Antitubercular activity against Mycobacterium tuberculosis H37Rv by Alamar blue assay. It is filed as functional. Summed up: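 M. tuberculosis in 7H9 medium with ADC and 0.05% Tween 80; MIC by microplate Alamar Blue assay.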
In general terms: Alamar Blue is a resazurin reagent that responds to reducing activity.

For series [8], the system named is Staphylococcus aureus. The series can be described thus: Antibacterial activity against methicillin-susceptible Staphylococcus aureus. Type of series: functional.
Series [9] deals with T1, Cell division protein FtsZ (Staphylococcus aureus) (UniProt P0A031).
T1 sequence (whole entry): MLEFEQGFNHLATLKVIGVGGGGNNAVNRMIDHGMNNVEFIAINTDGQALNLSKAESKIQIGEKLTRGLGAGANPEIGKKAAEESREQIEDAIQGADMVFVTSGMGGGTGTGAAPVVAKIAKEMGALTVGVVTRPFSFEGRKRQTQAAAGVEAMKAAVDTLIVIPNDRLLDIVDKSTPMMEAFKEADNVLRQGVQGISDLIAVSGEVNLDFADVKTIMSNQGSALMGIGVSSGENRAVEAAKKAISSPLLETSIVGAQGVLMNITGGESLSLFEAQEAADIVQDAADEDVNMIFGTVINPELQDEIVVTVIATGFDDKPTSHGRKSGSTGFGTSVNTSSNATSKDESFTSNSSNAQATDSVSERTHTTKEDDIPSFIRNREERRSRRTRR
In words: Inhibition of Staphylococcus aureus FtsZ assessed as increase in cell volume at 0.5 ug/ml after overnight incubation by phase-contrast light microscopic analysis. Summed up:
(§2)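 S. aureus grown overnight with compound at levels starting from the previously determined MIC. Untreated cultures served as negative control. Examined by phase-contrast microscopy at 630×.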

In series [10] the test system is Mycolicibacterium smegmatis. The series can be described thus: Inhibition of FtsZ polymerization in GFP-tagged Mycobacterium smegmatis assessed as presence of elongated cells with enlarged bacterial pole at 4 ug/ml by fluorescence-based microscopic analysis. Summed up: (§3)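 GFP-expressing M. smegmatis or M. tuberculosis grown at subMIC concentrations on glass coverslips in 7H9/ADC/Tween 80. Cells were fixed with phosphate-buffered 4% paraformaldehyde and examined by fluorescence microscopy at 100× for cell morphology.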

In series [11] the test system is Mycobacterium tuberculosis. The series can be described thus: Inhibition of FtsZ polymerization in GFP-tagged Mycobacterium tuberculosis assessed as presence of elongated cells with enlarged bacterial pole at 4 ug/ml by fluorescence-based microscopic analysis. In outline: as §3
Series [12] deals with T1, Cell division protein FtsZ (Staphylococcus aureus). The series can be described thus: Inhibition of Staphylococcus aureus FtsZ assessed as alteration in septum formation at 0.5 ug/ml after 16 hrs by transmission electron microscopic analysis. Summed up: (§4)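 S. aureus at 10⁹ cells/ml grown 16 h at 37 °C with compound, untreated control included. Cells were pelleted at 3100 × g for 5 min, fixed in 2.5% glutaraldehyde in 0.1 M Na cacodylate pH 7.4 for 1 h at 4 °C, post-fixed in 1% OsO₄ for 1 h at 4 °C, and examined by TEM for septum and ultrastructure.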

Series [13] has the same target. In words: Inhibition of Staphylococcus aureus FtsZ assessed as alteration in septum formation at 0.25 ug/ml after 16 hrs by transmission electron microscopic analysis. Summed up:
as §4

The target is the same in series [14]. The series can be described thus: Inhibition of Staphylococcus aureus FtsZ assessed as increase in cell volume at 0.25 ug/ml after overnight incubation by phase-contrast light microscopic analysis. In outline: as §2
Series [15] deals with Mycobacterium tuberculosis. The series can be described thus: Inhibition of FtsZ polymerization in GFP-tagged Mycobacterium tuberculosis assessed as presence of elongated cells with enlarged bacterial pole at 8 ug/ml by fluorescence-based microscopic analysis. In outline:
as §3

The nature of series [16]: Cytotoxicity against human MRC5 cells assessed as reduction in cell viability after 24 hrs by MTT assay. Type of series: toxicity, cell-based. As to conditions: mrc5, 24 h. In outline: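 MRC-5 lung fibroblasts (DMEM, 10% heat-inactivated calf serum, 37 °C, 5% CO₂) at 10⁴ cells/well were exposed 24 h to twofold serial dilutions in DMEM. Then 1 mg/ml MTT in serum-free DMEM for 3 h, DMSO solubilisation, A570. Cytotoxicity % = 100 − (sample OD/untreated OD) × 100; TD₅₀/TD₉₀ are concentrations cutting viability 50/90%.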
For orientation: Tetrazolium assays rely on reduction of a dye to a coloured formazan, in cell work by metabolically active cells.

Series [17] is described as follows: Therapeutic index, ratio of TD90 for human MRC5 cells to MBC for […] Staphylococcus aureus ATCC 29213. Type of series: cell-based. As to conditions: read-out: TI. In outline:
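Ratio of TD₉₀ (MTT assay on MRC-5, 24 h exposure) to MBC against MRSA ATCC 29213 (LB tube assay, wash-out and overnight regrowth by OD600).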

The target of series [18] is T1, Cell division protein FtsZ (Staphylococcus aureus). The series can be described thus: Inhibition of Staphylococcus aureus FtsZ assessed as cellular desegregation at 0.25 ug/ml after overnight incubation by phase-contrast light microscopic analysis. Summed up: as §2
The target is the same in series [19]. In words: Inhibition of Staphylococcus aureus FtsZ assessed as bacterial swelling at 0.25 ug/ml after overnight incubation by phase-contrast light microscopic analysis. Summed up: as §2
In series [20] the test system is Mycolicibacterium smegmatis. In words: Inhibition of FtsZ polymerization in GFP-tagged Mycobacterium smegmatis assessed as presence of elongated cells with enlarged bacterial pole at 0.5 ug/ml by fluorescence-based microscopic analysis. In outline: as §3

SMILES strings stand for the structures. ≈ marks a conversion by molar mass, not a printed value. Calls of active or inactive are those of the source. Bounds are passed on as bounds.

As usually defined, the MIC is the smallest concentration in the dilution series that meets the test's criterion for growth inhibition. Read a low MIC as greater potency. In [1], `NC(=O)c1c(F)ccc(OCC2COc3ccccc3C2)c1F` (stereo unspecified) returned an MBC of 100 µg/mL (≈ 313 µM) and a minimum inhibitory concentration (MIC) of 100 µg/mL (≈ 313 µM).
The term MIC90 denotes the lowest concentration that inhibits either 90% of growth or 90% of the strains tested, depending on the study. On to `NC(=O)c1c(F)ccc(OCC2COc3ccccc3O2)c1F` (stereo unspecified), for which the MIC90 came out at 3.12 µg/mL in series [2], 25 µg/mL (≈ 77.8 µM) in [3], 3.12 µg/mL in [4] and 25 µg/mL (≈ 77.8 µM) in series [6]. The MBC in series [2] was 12.5 µg/mL; in series [3], 50 µg/mL (≈ 156 µM); in series [4] it was 6.25 µg/mL (≈ 19.5 µM); in series [6], 50 µg/mL (≈ 156 µM). Further, the figures for the minimum inhibitory concentration (MIC) in series [5] and in series [7] were 5 µg/mL (≈ 15.6 µM) and 16 µg/mL (≈ 49.8 µM), respectively.
For the compound `NC(=O)c1ccc2c(c1)OC(COc1ccc(F)c(C(N)=O)c1F)CO2` (stereo unspecified), the minimal inhibitory concentration (MIC) in [1] was > 100 µg/mL.
For the compound `N#Cc1ccc2c(c1)OC(COc1ccc(F)c(C(N)=O)c1F)CO2` (stereo unspecified), in series [1], the MBC came out at 2.5 µg/mL (≈ 7.22 µM) and the MIC amounted to 1.25 µg/mL (≈ 3.61 µM).
As to `NC(=O)c1c(F)ccc(OC[C@@H]2COc3ccc(Cl)cc3O2)c1F`, the MIC90 in series [2] is 0.5 µM; in series [3], 25 µg/mL (≈ 70.3 µM); in series [4] it was 1 µM; in [6], 25 µg/mL (≈ 70.3 µM); in series [8], 0.7 µM (≈ 0.249 µg/mL). Moreover, the MBC in series [2] amounted to 1 µM; in series [3], 50 µg/mL (≈ 141 µM); in series [4] it was 0.78 µg/mL (≈ 2.19 µM); in series [6], 50 µg/mL (≈ 141 µM). The inhibition entry in series [9], in series [10], in [11] and in series [12] was “Active” throughout. The same compound showed a minimal inhibitory concentration (MIC) in [7] of 8 µg/mL (≈ 22.5 µM).
As to `NC(=O)c1c(F)ccc(OCC2COc3ccc([N+](=O)[O-])cc3O2)c1F` (stereo unspecified), in series [1], the MBC stood at 2.5 µg/mL (≈ 6.83 µM) and the MIC was found to be 1.25 µg/mL (≈ 3.41 µM).
For `NC(=O)c1c(F)ccc(OCC2COc3cc(Cl)c(Cl)cc3O2)c1F` (stereo unspecified), the MIC90 in [2] came to 3.12 µg/mL; in [3] it was 12.5 µg/mL (≈ 32 µM); in series [4], 3.12 µg/mL; in series [6], 6.25 µg/mL (≈ 16 µM). Moreover, the MBC in [2] worked out at 6.25 µg/mL; in series [3] it was 50 µg/mL (≈ 128 µM); in series [4], 6.25 µg/mL (≈ 16 µM); in series [1], 5 µg/mL (≈ 12.8 µM); in series [6] it was 50 µg/mL (≈ 128 µM). For the same compound, the results for the MIC in [1] and in series [7] were 2.5 µg/mL (≈ 6.41 µM) and 16 µg/mL (≈ 41 µM), respectively.
For the compound `CCCCCCCCCOc1ccc(F)c(C(N)=O)c1F`, the inhibition entry in [13], in series [14], in series [15], in series [18], in series [19] and in series [20] was “Active” each time. Also, the MIC90 worked out at 0.19 µg/mL in series [2], 12.5 µg/mL (≈ 41.8 µM) in [3], 0.39 µg/mL in series [4] and 6.25 µg/mL (≈ 20.9 µM) in [6]. In addition, the MBC in series [2] was 0.19 µg/mL; in [3], 25 µg/mL (≈ 83.5 µM); in [4] it was 0.78 µg/mL (≈ 2.61 µM); in series [1] it was 1 µg/mL (≈ 3.34 µM); in [6], 12.5 µg/mL (≈ 41.8 µM). For the same compound, the figures for the minimal inhibitory concentration (MIC) in [1] and in series [7] were 1 µg/mL (≈ 3.34 µM) and 16 µg/mL (≈ 53.4 µM), respectively. Besides, the TD90 in series [16] was > 200 µg/mL. For the same compound, the selectivity ratio in [17] is > 200.
As for `NC(=O)c1c(F)ccc(OCC2CCc3ccccc3C2)c1F` (stereo unspecified), in series [1], the MIC was > 100 µg/mL.
In series [1], `NC(=O)c1c(F)ccc(OCC2COc3ccc(N)cc3O2)c1F` (stereo unspecified) came in with an MBC of 100 µg/mL (≈ 297 µM) and an MIC of 100 µg/mL (≈ 297 µM).
In the case of `NC(=O)c1c(F)ccc(OCC2COc3ccc(I)cc3O2)c1F` (stereo unspecified), the MIC90 in series [2] was 0.78 µg/mL; in [3] it was 6.25 µg/mL (≈ 14 µM); in series [4], 0.39 µg/mL; in [6], 6.25 µg/mL (≈ 14 µM). Moreover, the MBC worked out at 3.12 µg/mL in series [2]; 25 µg/mL (≈ 55.9 µM) in series [3]; 1.56 µg/mL (≈ 3.49 µM) in series [4]; 0.625 µg/mL (≈ 1.4 µM) in [1]; 12.5 µg/mL (≈ 28 µM) in series [6]. Inhibition of growth in series [1] (MIC) required 0.313 µg/mL (≈ 0.7 µM). The TD90 in [16] was > 800 µg/mL. Also, the selectivity ratio in [17] is > 1280.

The values above are taken from ChEMBL document CHEMBL3856196, “3-(Benzodioxan-2-ylmethoxy)-2,6-difluorobenzamides bearing hydrophobic substituents at the 7-position of the benzodioxane nucleus potently inhibit methicillin-resistant Sa and Mtb cell division” (Eur J Med Chem, 2016).
